MC4R antagonist – MC4R antagonists of cAMP signaling, primary screen, cell-based, TR-FRET, antagonist arm of biased-ligand search; Melanocortin receptor 4 (Homo sapiens), P32245; MC4R-expressing cells, MTII-stimulated cAMP, LANCE TR-FRET; inhibition, % at 6.5 µM; hit rate 0.48% among 360,000; AID 540295, 2011;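 active = inhibition above its plate's cutoff, the mean of tested wells on that plate plus 3 SD, cut at about 29% in these data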;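 note: 0% = Melanotan II alone and 100% = Melanotan II plus saturating MCL0020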
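System: U2OS-MC4R stable cell line; Technique: Eu-cAMP/anti-cAMP TR-FRET, emission 671 nm; Repeats: single well per compound; Also added: Melanotan II; Dosing: one concentration, 6.5 µM nominal; Schedule: 30-min compound, 1-h challenge, 1-h detection, room temperature.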
MC4R ag barr – MC4R agonists recruiting beta-arrestin, primary screen, cell-based, luminescence, agonist arm of biased-ligand search; hit rate 0.98% among 360,000; Melanocortin receptor 4 (Homo sapiens), P32245; U2OS MC4R beta-arrestin complementation; percent of melanotan II response, DMSO zero; activation, % at 8.9 µM; AID 540308, 2011;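 active = activation above a per-plate cutoff, the mean activation of sample wells on that plate plus 3 SD, cut at about 8% in these data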
SMARCA2 activ – SMARCA2 (BRM) function activators, primary screen, cell-based, luminescence, high throughput; MG213 cells, MMTV-luciferase reporter, dexamethasone, overnight; activation, % at 9.1 µM; hit rate 1% among 370,000; AID 652017, 2013; in the data active = activation above about 7.8%;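 note: 0% = vehicle wells and 100% = reference activator wells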
ATG4B inhibitor – ATG4B protease inhibitors, primary screen, biochemical, fluorescence, uHTS; ATG4B cleavage of LC3-PLA2, NBD-HPC fluorescence, 1 h; inhibition, % at 8.33 µM; hit rate 0.51% among 340,000; in the data active = inhibition above about 40%
Target sequence (Q9Y4P1 whole entry, looked up): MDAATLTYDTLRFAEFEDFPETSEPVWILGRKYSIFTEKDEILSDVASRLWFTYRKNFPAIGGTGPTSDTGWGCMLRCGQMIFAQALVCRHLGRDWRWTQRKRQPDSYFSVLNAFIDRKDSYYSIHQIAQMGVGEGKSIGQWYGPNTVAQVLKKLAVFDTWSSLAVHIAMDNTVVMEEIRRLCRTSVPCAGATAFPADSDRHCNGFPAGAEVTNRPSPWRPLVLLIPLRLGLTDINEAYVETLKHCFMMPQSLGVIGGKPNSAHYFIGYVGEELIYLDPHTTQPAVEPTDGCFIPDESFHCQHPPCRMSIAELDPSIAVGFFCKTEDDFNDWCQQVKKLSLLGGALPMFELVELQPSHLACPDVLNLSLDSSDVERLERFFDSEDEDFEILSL
MPTP block – mitochondrial permeability transition pore inhibitors, primary screen, biochemical, isolated mouse mitochondria, absorbance; Ca2+ swelling absorbance, 30 min; inhibition, % at 10 µM; hit rate 1.4% among 360,000; AID 602449, 2012;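 active = inhibition of 50% or more, scaled per plate between neutral and stimulator controls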;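 note: 0% = DMSO wells given calcium and 100% = 1 mM EGTA wells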
MPTP counter – fluorescence retest of MPTP screen hits in isolated mitochondria, single concentration. AID 624504, 2012. membrane potential, Rhodamine 123 fluorescence. inhibition, % at 10 µM. shares compounds with MPTP block. hit rate 78% among 5,000; in the data active = inhibition above about 22%;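 note: 0% = DMSO vehicle and 100% = positive control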
MPTP swell DR – mitochondrial permeability transition pore inhibitors, dose response, biochemical, absorbance, uHTS hits; shares compounds with MPTP block; isolated mitochondria swelling; IC50, µM; hit rate 58% among 780; in the data active = IC50 below about 20 µM
MPTP counter DR – fluorescent counter-screen in isolated mitochondria, dose response, counter-screen for MPTP inhibitor project, biochemical, fluorescence, uHTS hits | shares compounds with MPTP block | isolated mitochondria counterscreen, fluorescence read-out | IC50, µM | hit rate 49% among 780 | AID 651564, 2012; in the data active = IC50 below about 80 µM
Active calls of the source: *; i = inactive; . = not tested or not shown. Compounds with a hit are over-represented: about 4.1% of the library has one in this group of screens.

SMILES	MC4R antagonist	MC4R ag barr	SMARCA2 activ	ATG4B inhibitor	MPTP block	MPTP counter	others
CCOC(=O)c1sc(NC(=O)c2cccc(S(=O)(=O)N3CCc4ccccc43)c2)c(C#N)c1C	25.2	0.9	2.1	3.2	90.6*	86.3*
O=C(Nc1cc(Cl)cc(Cl)c1)c1coc(=O)c(Br)c1	2.6	-2.0	-0.6	-0.2	80.6*	86.9*
O=C(Nc1ccccc1)Nc1cc(Cl)cc(Cl)c1	8.0	1.2	-3.6	9.7	101.4*	100.4*
CCC(=O)N1CCc2cc(Br)c(S(=O)(=O)N3CCC(C(=O)NCCCOC(C)C)CC3)cc21	.	.	-3.3	.	.	.
Cc1nc(Nc2ccc(S(=O)(=O)N3CCCCC3C)cc2)c2nnn(Cc3ccccc3)c2n1 (centres undefined)	-3.0	-1.6	-3.2	-6.0	67.8*	14.1	MPTP swell DR=i;MPTP counter DR=>80
COc1cc2c(cc1[N+](=O)[O-])-c1ccc([N+](=O)[O-])cc1C2=NNC(N)=S	4.8	-3.6	.	.	2.7	.
CC(CN1C(C)CCCC1C)OC(=O)c1ccccc1Cl (centres undefined)	-2.9	-0.3	-4.9	-1.1	0.8	.
O=C(c1ccccc1)c1cccc(NC(=O)c2ccc(Br)o2)c1	3.5	-1.4	-0.2	0.2	-1.4	.
O=C(Nc1ccccc1F)Nc1ccc([N+](=O)[O-])cc1Cl	22.7	-1.0	3.0	-10.3	89.5*	92.2*
CN(C)c1ccc(C=c2c3cc(O)ccc3n3c2cc(-c2ccccc2)[n+]3C)cc1	-13.8	0.4	-8.3	31.9	53.4*	58.9*
Cc1cc2nc(C)n(CCCNC(=O)Nc3cccc4ccccc34)c2cc1C	7.8	3.8	-2.2	-16.6	87.7*	91.3*
CCCC1C(c2ccco2)NC(c2ccco2)CC1(C)O (centres undefined)	2.4	0.5	-0.7	0.2	78.2*	3.6	MPTP swell DR=>100;MPTP counter DR=>80
CCOc1cc(CNCCCN2CCOCC2)cc(Br)c1OCc1ccccc1Cl	4.0	1.3	-4.2	-3.0	99.6*	-4.3
O=C(Nc1cccc2nsnc12)c1ccc2c(c1)OCO2	-0.1	-1.8	3.4	-9.0	0.5	.
CC(C)c1nc(SCc2c(F)cccc2Cl)c2c(=O)n(C)c(=O)n(C)c2n1	17.0	-0.1	.	-5.8	94.2*	-5.9	MPTP swell DR=>100;MPTP counter DR=>80
CC(C)Cn1c(=O)c2ccccc2c2ccccc2c1=O	-0.7	1.2	-0.2	38.5	3.0	.
CC(C)(C)OC(=O)n1ccc2ccc(-c3ccc4cc[nH]c4c3)cc21	.	.	2.4	.	.	.
c1ccc(-c2nc(-c3ccncc3)no2)cc1	5.3	-2.1	7.2	12.4	-1.4	.
CCOCCCNC(=O)C1CCN(S(=O)(=O)c2cc3c(cc2Br)CCN3C(=O)CC)CC1	.	.	-3.1	.	.	.
OCc1nc2nc(Cl)c(Cl)nc2[nH]1	16.5	1.6	-1.6	-7.8	-2.1	.
c1ccc(C(Cc2nc(-c3ccncc3)no2)c2ccccc2)cc1	10.2	0.0	-4.7	-3.6	77.6*	71.9*
Cc1ccc(N/N=C(\C#N)C(N)=S)cc1C	-11.1	-3.8	-5.0	-3.2	66.6*	88.7*
COC(=O)C1=C(C)N(C)C(=NCc2ccc(OC)cc2)NC1c1cccc(Cl)c1 (centres undefined)	.	.	-2.0	.	.	.
Cc1ccc(S(=O)(=O)NC(CCCNC(=O)OCc2ccccc2)C(=O)O)cc1 (centres undefined)	.	.	-1.9	.	.	.
COC(=O)c1cccc(NC(=S)Nc2ccc(Cl)c(Cl)c2)c1	-2.6	3.0	-2.5	3.2	79.6*	90.6*
CC(C)N1C(=O)S/C(=C/c2ccc(Sc3nc4ccccc4[nH]3)o2)C1=O	-8.7	-3.0	-3.0	4.3	100.2*	88.0*

Source: PubChem BioAssay
